Data: article PMC2865030 (Biochemical Journal, 2008)
Ends that are not written are not given here.

Columns and labels:
Tah1 [1] = biological target: T1, Tah1 (Saccharomyces cerevisiae, UniProt P25638); experiment: ITC of peptides injected into Tah1; format: binding, S. cerevisiae
T1 sequence (P25638 1-111): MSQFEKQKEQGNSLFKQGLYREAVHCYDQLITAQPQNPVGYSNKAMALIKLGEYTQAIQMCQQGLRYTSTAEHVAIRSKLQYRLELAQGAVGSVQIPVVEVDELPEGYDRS

yeast Hsp90 M705V = experiment: ITC of TPR-domain proteins with yeast Hsp90 M705V; format: binding; settings: 300 μM Tah1 injected into 30 μM yeast Hsp90 M705V, 4 °C, pH 8.0
Outline: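 ITC: mouse CHIP or yeast Tah1 (His tags cleaved) at 300 µM was titrated as 9–11 injections of 27 µl into 30 µM yeast Hsp90 M705V. Runs were at 30 °C for CHIP and 4 °C for Tah1, in 20 mM Tris/HCl pH 8.0, 1 mM EDTA, 5 mM NaCl. Data were corrected for separately measured heat of dilution and fitted by nonlinear least squares for stoichiometry, binding constant and enthalpy.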

Tah1 [2] = biological target: T1, Tah1; experiment: Sedimentation equilibrium analytical ultracentrifugation of Tah1; format: physicochemical, S. cerevisiae; settings: for Kd: 20 °C, pH 7.5
Outline: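 Tag-cleaved Tah1 was dialysed into 20 mM Tris/HCl pH 7.5, 1 mM EDTA, 5 mM NaCl. Sedimentation equilibrium was run at 20 °C, loading 7.0 and 0.5 mg·ml−1 (547 and 39 µM), with a 12 mm path. Initial scans at 726 g checked for aggregates, followed by 39030 g, scanning hourly until unchanged (24 h). Data were fitted by INVEQ, Mfit and NONLIN, and Ka was reciprocated to Kd. Reversible versus irreversible dimer was judged by comparing the two loadings.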

| Substance | Kd (Tah1 [1]) [µM] | other results |
| --- | --- | --- |
| AEGPTMEEVD | 4.2 ± 0.5 |  |
| Tah1: TPR-containing protein associated with Hsp90, S. cerevisiae, 111 amino acid residues, Hsp90-interacting co-chaperone |  | Kd (yeast Hsp90 M705V): 13 ± 1.7 µM; dimeric species present (Tah1 [2]; estimated from INVEQ fit, sedimentation equilibrium): approx. 19%; Kd (Tah1 [2]; read-out: Kd by INVEQ, Tah1 0.5 mg·ml−1 (39 μM), monomer-dimer): 510 µM; Kd (Tah1 [2]; read-out: Kd′ by NONLIN′, Tah1 0.5 mg·ml−1 (39 μM)): 150 µM; Kd (Tah1 [2]; read-out: Kd′ by NONLIN′, Tah1 7.0 mg·ml−1 (547 μM)): 1800 µM |
| PADTEAEEVD | 3.3 ± 0.2 |  |
| AEGPTAEEVD | 14.8 ± 0.7 |  |
| PADAAMEEVD | 0.75 ± 0.04 |  |
| PADTEVEEVD | 9.8 ± 0.7 |  |
